Test results from ChEMBL document CHEMBL1909555, “Synthesis and antimalarial activity of thioetherhydroxyethylsulfonamides, potential aspartyl protease inhibitors, Part 3” (Eur J Med Chem, 2011).
Values after ≈ are worked out from the molar mass of the structure shown.

Columns and labels:
Plasmodium falciparum = test: Antimalarial activity against chloroquine resistant, mefloquine sensitive Plasmodium falciparum W2 infected in human erythrocytes by [3H]-hypoxanthine incorporation assay; format: functional, organism-based
[1] = Cytotoxicity against human HepG2 cells after 24 hrs by MTT assay; format: cell-based; conditions: read-out: LD50
In short: (§1)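 Trypsinized cells seeded at 5 × 10³/well and allowed to adhere 18 h. Compounds added at varied concentrations for 24 h. MTT then added for 3 h, formazan dissolved in DMSO, absorbance read at 570 and 630 nm. Viability taken as % of untreated control after background subtraction, and LD50 derived.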

[2] = Cytotoxicity against african green monkey BGMK cells after 24 hrs by MTT assay; format: cell-based; conditions: chlorocebus aethiops, read-out: LD50; in short: as §1

Question: What does the source list for `CC(C)(C)OC(=O)N[C@@H](Cc1ccccc1)[C@H](O)CSc1ccccn1`?
Answer: IC50 (Plasmodium falciparum): 31.7 µg/mL (≈ 84.6 µM); CC50 at 24 h [1]: > 200 µg/mL; CC50 at 24 h [2]: > 200 µg/mL

Question: For `CC(C)(C)OC(=O)N[C@@H](Cc1ccccc1)[C@H](O)CSc1ncccn1`, which IC50 (Plasmodium falciparum) is on record?
Answer: Its IC50 is greater than 50 µg/mL.

Question: What about the CC50 at 24 h [1] of the same compound?
Answer: The CC50 at 24 h was 197 µg/mL (≈ 525 µM).

Question: And the CC50 at 24 h [2]?
Answer: Its CC50 at 24 h is 170 µg/mL (≈ 453 µM).

Question: What does the source list for `O=[N+]([O-])c1ccc(S(=O)(=O)N[C@@H](Cc2ccccc2)[C@H](O)CSc2ccccn2)cc1`?
Answer: IC50 (Plasmodium falciparum): > 50 µg/mL; CC50 at 24 h [1]: > 200 µg/mL; CC50 at 24 h [2]: > 200 µg/mL

Question: Which IC50 (Plasmodium falciparum) does the source give for `Cc1ccc(S(=O)(=O)N[C@@H](Cc2ccccc2)[C@H](O)CSc2ccccn2)cc1` here?
Answer: Its IC50 is greater than 50 µg/mL.

Question: And the CC50 at 24 h [1]?
Answer: Its CC50 at 24 h is 191 µg/mL (≈ 446 µM).

Question: And the CC50 at 24 h [2]?
Answer: The CC50 at 24 h was 192 µg/mL (≈ 448 µM).

Question: Which IC50 (Plasmodium falciparum) does the source give for `O=[N+]([O-])c1ccc(S(=O)(=O)N[C@@H](Cc2ccccc2)[C@H](O)CSc2ncccn2)cc1` here?
Answer: The IC50 was 15 µg/mL (≈ 32.6 µM).

Question: What about the CC50 at 24 h [1] of the same compound?
Answer: The CC50 at 24 h was greater than 200 µg/mL.

Question: What about the CC50 at 24 h [2] of the same compound?
Answer: The CC50 at 24 h was greater than 200 µg/mL.

Question: Which IC50 (Plasmodium falciparum) does the source give for `O=S(=O)(N[C@@H](Cc1ccccc1)[C@H](O)CSc1ncccn1)c1ccc(Br)cc1` here?
Answer: Its IC50 is 25 µg/mL (≈ 50.6 µM).

Question: And the CC50 at 24 h [1]?
Answer: Its CC50 at 24 h is 101 µg/mL (≈ 204 µM).

Question: And the CC50 at 24 h [2]?
Answer: The CC50 at 24 h was 99 µg/mL (≈ 200 µM).
